Data reported in ChEMBL document CHEMBL1123173, “Synthesis and antiherpes virus activity of phosphate and phosphonate derivatives of 9-[(1,3-dihydroxy-2-propoxy)methyl]guanine” (1986).
Activity calls are given as the source filed them. No cut-off for these calls is given here.

How the values were obtained:
[1] = test system: Mus musculus; assay: (§1) Effect of oral treatment with compound on HSV-2 induced mortality in mice at 10 mg/kg dose; NS=Not significant; type: functional, organism-based; parameters: dose 10 mg/kg
Outline: (§2)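 Female Swiss-Webster mice, about 20 g, infected intraperitoneally with 5×10^4 PFU of HSV-2 strain G (about ten LD50). Oral dosing once every 24 h for 4 days, starting 24 h post-infection, with a saline-treated control group. Groups of 19–20 mice. Survivors were scored and compared by Fisher exact test. Mean survival time (days ± SD) was compared by Mann-Whitney U test. NS means p > 0.05.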

[2] = test system: Vero; assay: In vitro antiviral activity was measured against HSV-1 (MP-PAA/DHPG) in Vero cells; type: functional; details: Chlorocebus sabaeus, read-out: ID50 (the source's name)
[3] = test system: Mus musculus; assay: Effect of oral treatment with compound on HSV-2 induced mortality in mice at 20 mg/kg dose; type: functional; outline: as §2
[4] = test system: Mus musculus; assay: (§3) Effect of oral treatment with compound on HSV-2 induced mortality in mice at 5 mg/kg dose; NS=Not significant; type: functional, organism-based; parameters: dose 5 mg/kg
Outline: (§4)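 Female Swiss-Webster mice (ca. 20 g) infected intraperitoneally with 5×10^4 PFU HSV-2 strain G (about ten 50% lethal doses). Oral dosing once every 24 h for 4 days, starting 24 h postinfection; saline controls. Survivors/total recorded, survivor increase tested by Fisher exact test; mean survival time (days ± standard deviation) compared by Mann-Whitney U test.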

[5] = test system: Mus musculus; assay: Effect of oral treatment with compound on HSV-2 induced mortality in mice at 5 mg/kg dose; 1/19; type: functional; outline: as §2
[6] = test system: Vero; assay: In vitro anticellular activity was measured against vero cells; type: functional; details: Chlorocebus sabaeus, read-out: ID50 (the source's name)
Outline: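 Cell proliferation assay in uninfected Vero cells.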

[7] = test system: Mus musculus; assay: Effect of oral treatment with compound on HSV-2 induced mortality in mice at 20 mg/kg dose; 12/20; type: functional; outline: as §2
[8] = test system: Mus musculus; assay: Effect of oral treatment with compound on HSV-2 induced mortality in mice at 10 mg/kg dose; 2/20; type: functional; outline: as §2
[9] = test system: Mus musculus; assay: as §3; type: functional, organism-based; parameters: dose 5 mg/kg; outline: as §2; remark: listed apart in the source
[10] = test system: Mus musculus; assay: Effect of on mean survival time upon oral treatment on HSV-2 induced mortality in mice at 5 mg/kg dose; type: functional; outline: as §2
[11] = test system: Vero; assay: In vitro antiviral activity was measured against HSV-1 (F delta 305) in Vero cells; type: functional; details: Chlorocebus sabaeus, read-out: ID50 (the source's name)
[12] = test system: Vero; assay: In vitro antiviral activity was measured against HSV-1(F) in Vero cells; type: functional; details: Chlorocebus sabaeus, read-out: ID50 (the source's name)
[13] = test system: Mus musculus; assay: Effect of on mean survival time upon oral treatment on HSV-2 induced mortality in mice at 20 mg/kg dose; type: functional; outline: as §2
[14] = test system: Mus musculus; assay: Effect of oral treatment with compound on HSV-2 induced mortality in mice at 10 mg/kg dose; type: functional; outline: as §2
[15] = test system: MRC5; assay: In vitro antiviral activity was measured against HCMV(AD-169) in MRC5 cells; type: functional; details: Homo sapiens, read-out: ID50 (the source's name)
[16] = test system: Vero; assay: In vitro antiviral activity was measured against HSV-2(G) in Vero cells; type: functional; details: Chlorocebus sabaeus, read-out: ID50 (the source's name)
[17] = test system: Mus musculus; assay: Effect of on mean survival time upon oral treatment on HSV-2 induced mortality in mice at 10 mg/kg dose; type: functional; outline: as §2
[18] = test system: Mus musculus; assay: Effect of oral treatment with compound on HSV-2 induced mortality in mice at 20 mg/kg dose; 3/20; type: functional; outline: as §2
[19] = test system: Mus musculus; assay: as §1; type: functional, organism-based; parameters: dose 10 mg/kg; outline: as §4; remark: listed apart in the source
[20] = test system: Mus musculus; assay: (§5) Effect of oral treatment with compound on HSV-2 induced mortality in mice at 20 mg/kg dose; NS=Not significant; type: functional, organism-based; parameters: dose 20 mg/kg; outline: as §2
[21] = test system: Mus musculus; assay: as §5; type: functional, organism-based; parameters: dose 20 mg/kg; outline: as §4; remark: listed apart in the source
[22] = test system: Mus musculus; assay: Effect of oral treatment with compound on HSV-2 induced mortality in mice at 5 mg/kg dose; 3/20; type: functional; outline: as §2
[23] = test system: Mus musculus; assay: Effect of oral treatment with compound on HSV-2 induced mortality in mice at 10 mg/kg dose; 0/20; type: functional; outline: as §2
[24] = test system: Mus musculus; assay: Effect of subcutaneous treatment with compound on HSV-2 induced mortality in mice at 15 mg/kg dose; type: functional
Outline: (§6)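 Female Swiss-Webster mice, about 20 g, challenged intraperitoneally with 5×10^4 PFU of HSV-2 strain G (about ten LD50). Subcutaneous dosing once daily for 4 days, beginning 24 h after infection, with a saline control group. 15 mice per group. Survivor numbers were compared by Fisher exact test and mean survival time (± SD) by Mann-Whitney U test. NS means p > 0.05.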

[25] = test system: Mus musculus; assay: Effect of subcutaneous treatment with compound on HSV-2 induced mortality in mice at 1.5 mg/kg dose; type: functional; outline: as §6
[26] = test system: Mus musculus; assay: Effect of subcutaneous treatment with compound on HSV-2 induced mortality in mice at 15 mg/kg dose; 15/15; type: functional; outline: as §6
[27] = test system: Mus musculus; assay: Effect of subcutaneous treatment with compound on HSV-2 induced mortality in mice at 1.5 mg/kg dose; 8/15; type: functional; outline: as §6
[28] = test system: Mus musculus; assay: Effect of subcutaneous treatment with compound on HSV-2 induced mortality in mice at 5 mg/kg dose; type: functional; outline: as §6
[29] = test system: Mus musculus; assay: Effect of oral treatment with compound on HSV-2 induced mortality in mice at 10 mg/kg dose; 6/20; type: functional; outline: as §2
[30] = test system: Mus musculus; assay: Effect of oral treatment with compound on HSV-2 induced mortality in mice at 5 mg/kg dose; type: functional; outline: as §2
[31] = test system: Mus musculus; assay: Effect of oral treatment with compound on HSV-2 induced mortality in mice at 5 mg/kg dose; 0/19; type: functional; outline: as §2
[32] = test system: Mus musculus; assay: Effect of oral treatment with compound on HSV-2 induced mortality in mice at 20 mg/kg dose; 11/20; type: functional; outline: as §2
[33] = test system: Mus musculus; assay: Effect of subcutaneous treatment with compound on HSV-2 induced mortality in mice at 5 mg/kg dose; 10/15; type: functional; outline: as §6
[34] = test system: Mus musculus; assay: Effect of oral treatment with compound on HSV-2 induced mortality in mice at 10 mg/kg dose; 4/20; type: functional; outline: as §2
[35] = test system: Mus musculus; assay: Effect of oral treatment with compound on HSV-2 induced mortality in mice at 20 mg/kg dose; 6/20; type: functional; outline: as §2

`Nc1nc(O)c2ncn(COC(CO)COP(=O)(O)O)c2n1` (stereo unspecified) was tested, and the Survivor increase [1] was “inactive”, the IC50 [2] was greater than 200 µM and the Survivor increase [3] was 0.002. The “p-value for mean survival time increase” value [3] was less than 0.001, the MST increase [4] was “inactive” and the Survivors [5] was 1. It also gave an IC50 [6] of 700 µM, a Survivors [7] of 12 and a Survivors [8] of 2. The Survivor increase [9] was “inactive”, the MST [10] was 10 days and the IC50 [11] was 6 µM. The IC50 [12] was 0.2 µM, the MST [13] was 10.5 days and the MST increase [14] was less than 0.01. For the same molecule, the IC50 [15] was 12 µM, the IC50 [16] was 1.7 µM and the MST [17] was 11.3 days.
With `Nc1nc(O)c2ncn(COC(CO)CCP(=O)(O)O)c2n1` (stereo unspecified) the Survivor increase [1] was “inactive”, the IC50 [2] was greater than 200 µM and the Survivors [18] was 3. The MST increase [19] was “inactive”, the MST increase [4] was “inactive” and the IC50 [6] was greater than 1000 µM. The Survivor increase [20] was “inactive”, the Survivor increase [9] was “inactive” and the MST [10] was 8.2 days. For the same molecule, the IC50 [11] was 50 µM, the MST increase [21] was “inactive” and the IC50 [12] was 28 µM. The MST [13] was 8.3 days, the IC50 [15] was 10 µM and the IC50 [16] was greater than 100 µM. The Survivors [22] was 3, the Survivors [23] was 0 and the MST [17] was 8.3 days.
For `Nc1nc2c(ncn2COC(CO)CO)c(=O)[nH]1` [GANCICLOVIR], the Survivor increase [1] was “inactive”, the IC50 [2] was 125 µM and the MST increase [24] was less than 0.001. The Survivor increase [24] was less than 0.001, the MST increase [25] was less than 0.001 and the Survivor increase [25] was 0.01. For the same molecule, the Survivors [26] was 15, the Survivor increase [3] was 0.005 and the “p-value for mean survival time increase” value [3] was less than 0.01. The Survivors [27] was 8, the IC50 [6] was 450 µM and the MST increase [28] was less than 0.001. For the same molecule, the Survivor increase [28] was less than 0.001, the Survivor increase [9] was “inactive” and the MST ([10]; 5 mg/kg) was 11.3 days. The IC50 [11] was 10 µM, the IC50 [12] was 0.2 µM and the Survivors [29] was 6. It also gave an MST [13] of 11.9 days, an MST increase [14] of less than 0.025 and an IC50 [15] of 5 µM. It also gave an IC50 [16] of 1.6 µM, an MST increase [30] of less than 0.01 and a Survivors [31] of 0. For the same molecule, the Survivors [32] was 11, the Survivors [33] was 10 and the MST [17] was 10.9 days.
In the case of `Nc1nc(O)c2ncn(COC(COP(=O)(O)O)COP(=O)(O)O)c2n1`, the Survivor increase [1] is reported as “inactive”, the IC50 [2] is reported as greater than 200 µM and the Survivors [34] is reported as 4. The Survivors [35] was 6, the “p-value for mean survival time increase” value [3] was less than 0.02 and the MST increase [4] was “inactive”. The IC50 [6] was 800 µM, the Survivor increase [20] was “inactive” and the Survivor increase [9] was “inactive”. For the same molecule, the MST [10] was 9.6 days, the IC50 [11] was 13 µM and the IC50 [12] was 0.4 µM. It also gave an MST [13] of 10.6 days, an MST increase [14] of less than 0.05 and an IC50 [15] of 8 µM. It also gave an IC50 [16] of 5 µM, a Survivors [30] of 8 and an MST [17] of 10.8 days.
